# Measurements published in ChEMBL document CHEMBL1129639, “Synthesis and cardiotonic activity of novel pyrimidine derivatives: crystallographic and quantum chemical studies” (J Med Chem, 1996).
# Legend:
# Type in all cases: functional
# [1] = species: Cavia porcellus; assay: Effect on the frequency rate of spontaneously beating atria from Reserpine-treated guinea pigs as percentage variation from the control at concentration of 10E-4 M
# How it was run: (§1)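 Atria from reserpine-treated guinea pigs (reserpine 2 mg/kg ip, 48 and 24 h before death; only tyramine-unresponsive preparations used). Bath solution at 29 °C, gassed 95% O2/5% CO2, pH 7.5, resting tension […]. After 90 min equilibration, compound added cumulatively, 5 min per concentration. Isometric developed-tension amplitude or beating rate given as % variation from untreated control. Mean ± SEM, 6-10 assays.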
# [2] = species: Cavia porcellus; assay: Effect on the contractile force of spontaneously beating atria from Reserpine-treated guinea pigs as percentage variation from the control at concentration of 3 x 10E-4 M; how it was run: as §1
# [3] = species: Cavia porcellus; assay: Effect on the frequency rate of spontaneously beating atria from Reserpine-treated guinea pigs as percentage variation from the control at concentration of 10E-5 M; how it was run: as §1
# [4] = species: Cavia porcellus; assay: Effect on the contractile force of spontaneously beating atria from Reserpine-treated guinea pigs as percentage variation from the control at concentration of 3 x 10E-5 M; how it was run: as §1
# [5] = species: Cavia porcellus; assay: Compound was evaluated for its effect on the frequency rate of spontaneously beating atria from Reserpine-treated guinea pigs as percentage variation from the control at concentration of 3 x 10E-6 M; how it was run: as §1
# [6] = species: Cavia porcellus; assay: Effect on the frequency rate of spontaneously beating atria from Reserpine-treated guinea pigs as percentage variation from the control at concentration of 10E-3 M; how it was run: as §1
# [7] = species: Cavia porcellus; assay: Compound was evaluated for its effect on the frequency rate of spontaneously beating atria from Reserpine-treated guinea pigs as percentage variation from the control at concentration of 3 x 10E-4 M; how it was run: as §1
# [8] = species: Cavia porcellus; assay: Effect on the contractile force of spontaneously beating atria from Reserpine-treated guinea pigs as percentage variation from the control at concentration of 10E-6 M; how it was run: as §1
# [9] = species: Cavia porcellus; assay: Effect on the contractile force of spontaneously beating atria from Reserpine-treated guinea pigs as percentage variation from the control at concentration of 3 x 10E-6 M; how it was run: as §1
# [10] = species: Cavia porcellus; assay: Effect on the contractile force of spontaneously beating atria from Reserpine-treated guinea pigs as percentage variation from the control at concentration of 10E-5 M; how it was run: as §1
# [11] = species: Cavia porcellus; assay: Effect on the frequency rate of spontaneously beating atria from Reserpine-treated guinea pigs as percentage variation from the control at concentration of 10E-6 M; how it was run: as §1
# [12] = species: Cavia porcellus; assay: Effect on the contractile force of spontaneously beating atria from Reserpine-treated guinea pigs as percentage variation from the control at concentration of 10E-3 M; how it was run: as §1
# [13] = species: Cavia porcellus; assay: Compound was evaluated for its effect on the frequency rate of spontaneously beating atria from Reserpine-treated guinea pigs as percentage variation from the control at concentration of 3 x 10E-5 M; how it was run: as §1
# [14] = species: Cavia porcellus; assay: Effect on the contractile force of spontaneously beating atria from Reserpine treated guinea pigs as percentage variation from the control at concentration of 10E-4 M; how it was run: as §1
Compound,Variation [1] [%],Variation [2] [%],Variation [3] [%],Variation [4] [%],Variation [5] [%],Variation [6] [%],Variation [7] [%],Variation [8] [%],Variation [9] [%],Variation [10] [%],Variation [11] [%],Variation [12] [%],Variation [13] [%],Variation [14] [%]
CCc1ccnc(N(C)C)n1,-14.95,-43.95,-3.03,9.21,0,-42.41,-28.91,5.39,9.91,15.05,0,-84.45,-4.77,-10.54
CCOC(=O)c1cnc(N(C)C)nc1-c1ccccc1,-3.7,-70.37,3.7,2.25,0,-100,-14.81,1.73,10.24,12.05,0,-100,7.4,-40.74
CN(C)c1ncc(C(=O)O)c(C(F)(F)F)n1,-3.03,14.96,-2.85,13.44,0,-14.28,-9.09,2.25,6.15,9.45,0,9.52,-3.03,14.03
CCOC(=O)c1cnc(N(C)C)nc1C(=O)OCC,-40.77,-76.47,-4.76,-5.33,0,-100,-55.55,0,2.18,0.54,0,-100,-7.41,-48.31
CCCc1nc(N(C)C)ncc1C(=O)O,-2.85,19.73,-2.85,15.72,0,-4.28,-5.71,5.38,8.66,11.21,0,23.61,-2.85,18.35
CCCc1ccnc(N(C)C)n1,-52.63,-73.58,-26.31,-10.63,-5.29,-52.63,-52.63,0,7.18,3.15,0,-91.86,-31.58,-64.06
CN(C)c1ncc(C(=O)O)c(-c2ccccc2)n1,-3.12,14.22,0,12.11,0,-6.25,-3.12,6.62,10.63,11.47,0,18.2,0,12.75
COCc1nc(N(C)C)ncc1C(=O)OC,7.14,18.95,2.85,14.95,0,11.43,7.14,3.04,6.93,11.14,0,25.41,3.57,16.95
COCc1ccnc(N(C)C)n1,-4,-11.89,-1.33,-8.02,0,-9.33,4,0,0,0,0,-20.93,-4,-9.03
CCOC(=O)c1cnc(N(C)C)nc1C(C)(C)C,-100,,4.76,-50.08,0,,,0,2.08,-12.52,0,,-7.64,-100
CN(C)c1nccc(C(F)(F)F)n1,-22.58,-83.03,-3.23,-30.94,0,-100,-32.26,0,2.47,-12.62,0,-100,-3.68,-67.95
CC(C)c1nc(N(C)C)ncc1C(=O)O,-14.28,16.41,-3.13,7.79,-3.13,-28.57,-17.58,1.79,4.06,7.13,0,23.17,-10.71,11.77
CC(C)c1ccnc(N(C)C)n1,-41.66,-86.36,-5.15,-28.95,-5.15,-100,-41.66,0,0,-8.84,0,-100,-17.26,-68.77
CCOC(=O)c1cnc(N(C)C)nc1C(C)C,-2.94,-100,-3.51,-34.22,-2.94,,-100,0,3.19,1.06,-3.85,,-0.91,-57.53
CCCc1nc(N(C)C)ncc1C(=O)OCC,,,,-100,,,,0,-5.29,-57.89,0,,,0
CCOC(=O)c1cnc(N(C)C)nc1CC,-100,,-9.37,-67.44,-6.25,,,0,0,-39.54,,,-14.76,-100
